Measured values taken from ChEMBL document CHEMBL1134791, “2- and 3-substituted 1,4-naphthoquinone derivatives as subversive substrates of trypanothione reductase and lipoamide dehydrogenase from Trypanosoma cruzi: synthesis and correlation between redox cycling activities and in vitro cytotoxicity” (J Med Chem, 2001).

Key:
[1] = substrate: CC1=C(CCC(=O)NCCCCNCCCNC(=O)CCC2=C(C)C(=O)c3cccc(O)c3C2=O)C(=O)c2c(O)cccc2C1=O; assay: (§1) The Michaelis-Menten constant for NADPH oxidation by TcTR (Trypanosoma cruzi trypanothione reductase)
In short: (§2)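 Recombinant TcTR (0.6 U) in 20 mM Hepes, 1 mM EDTA, 0.15 M KCl, pH 7.25 at 22 °C, with 200 µM NADPH and naphthoquinone at five concentrations (0–100 µM) in 1% DMSO. NADPH oxidation at 340 nm; intrinsic oxidase rate not subtracted. Km and Vmax from nonlinear Michaelis–Menten fit; kcat and kcat/Km calculated.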

[2] = substrate: CC1=C(CCC(=O)NCCCCNCCCNC(=O)CCC2=C(C)C(=O)c3ccccc3C2=O)C(=O)c2ccccc2C1=O; assay: as §1; in short: as §2
[3] = substrate: CC1=C(CCC(=O)NCCCN2CCN(CCCNC(=O)CCC3=C(C)C(=O)c4cccc(O)c4C3=O)CC2)C(=O)c2c(O)cccc2C1=O; assay: as §1; in short: as §2
[4] = substrate: CC1=C(CCC(=O)NCCCN2CCN(CCCNC(=O)CCC3=C(C)C(=O)c4ccccc4C3=O)CC2)C(=O)c2ccccc2C1=O; assay: as §1; in short: as §2
[5] = substrate: CC1=C(CCC(=O)NCCCNCCCNC(=O)CCC2=C(C)C(=O)c3cccc(O)c3C2=O)C(=O)c2c(O)cccc2C1=O; assay: as §1; in short: as §2
[6] = substrate: CC1=C(CCC(=O)NCCCNCCCNC(=O)CCC2=C(C)C(=O)c3ccccc3C2=O)C(=O)c2ccccc2C1=O; assay: as §1; in short: as §2
[7] = substrate: CC1=C(CCCC(=O)NCCCCNCCCNC(=O)CCCC2=C(C)C(=O)c3cccc(O)c3C2=O)C(=O)c2c(O)cccc2C1=O; assay: as §1; in short: as §2
[8] = substrate: CC1=C(CCCC(=O)NCCCCNCCCNC(=O)CCCC2=C(C)C(=O)c3ccccc3C2=O)C(=O)c2ccccc2C1=O; assay: as §1; in short: as §2
[9] = substrate: CC1=C(CCCC(=O)NCCCN2CCN(CCCNC(=O)CCCC3=C(C)C(=O)c4cccc(O)c4C3=O)CC2)C(=O)c2c(O)cccc2C1=O; assay: as §1; in short: as §2
[10] = substrate: CC1=C(CCCC(=O)NCCCN2CCN(CCCNC(=O)CCCC3=C(C)C(=O)c4ccccc4C3=O)CC2)C(=O)c2ccccc2C1=O; assay: as §1; in short: as §2
[11] = substrate: CC1=C(CCCC(=O)NCCCNCCCNC(=O)CCCC2=C(C)C(=O)c3cccc(O)c3C2=O)C(=O)c2c(O)cccc2C1=O; assay: as §1; in short: as §2
[12] = substrate: CC1=C(CCCC(=O)NCCCNCCCNC(=O)CCCC2=C(C)C(=O)c3ccccc3C2=O)C(=O)c2ccccc2C1=O; assay: as §1; in short: as §2
[13] = substrate: CC1=C(CCCCC(=O)NCCCCNCCCNC(=O)CCCCC2=C(C)C(=O)c3cccc(O)c3C2=O)C(=O)c2c(O)cccc2C1=O; assay: as §1; in short: as §2
[14] = substrate: CC1=C(CCCCC(=O)NCCCCNCCCNC(=O)CCCCC2=C(C)C(=O)c3ccccc3C2=O)C(=O)c2ccccc2C1=O; assay: as §1; in short: as §2
[15] = substrate: CC1=C(CCCCC(=O)NCCCN2CCN(CCCNC(=O)CCCCC3=C(C)C(=O)c4cccc(O)c4C3=O)CC2)C(=O)c2c(O)cccc2C1=O; assay: as §1; in short: as §2
[16] = substrate: CC1=C(CCCCC(=O)NCCCN2CCN(CCCNC(=O)CCCCC3=C(C)C(=O)c4ccccc4C3=O)CC2)C(=O)c2ccccc2C1=O; assay: as §1; in short: as §2
[17] = substrate: CC1=C(CCCCC(=O)NCCCNCCCNC(=O)CCCCC2=C(C)C(=O)c3cccc(O)c3C2=O)C(=O)c2c(O)cccc2C1=O; assay: as §1; in short: as §2
[18] = substrate: CC1=C(CCCCC(=O)NCCCNCCCNC(=O)CCCCC2=C(C)C(=O)c3ccccc3C2=O)C(=O)c2ccccc2C1=O; assay: as §1; in short: as §2
[19] = substrate: CC1=C(CCCCCC(=O)NCCCCNCCCNC(=O)CCCCCC2=C(C)C(=O)c3cccc(O)c3C2=O)C(=O)c2c(O)cccc2C1=O; assay: as §1; in short: as §2
[20] = substrate: CC1=C(CCCCCC(=O)NCCCCNCCCNC(=O)CCCCCC2=C(C)C(=O)c3ccccc3C2=O)C(=O)c2ccccc2C1=O; assay: as §1; in short: as §2
[21] = substrate: CC1=C(CCCCCC(=O)NCCCN2CCN(CCCNC(=O)CCCCCC3=C(C)C(=O)c4cccc(O)c4C3=O)CC2)C(=O)c2c(O)cccc2C1=O; assay: as §1; in short: as §2
[22] = substrate: CC1=C(CCCCCC(=O)NCCCN2CCN(CCCNC(=O)CCCCCC3=C(C)C(=O)c4ccccc4C3=O)CC2)C(=O)c2ccccc2C1=O; assay: as §1; in short: as §2
[23] = substrate: CC1=C(CCCCCC(=O)NCCCNCCCNC(=O)CCCCCC2=C(C)C(=O)c3cccc(O)c3C2=O)C(=O)c2c(O)cccc2C1=O; assay: as §1; in short: as §2
[24] = substrate: CC1=C(CCCCCC(=O)NCCCNCCCNC(=O)CCCCCC2=C(C)C(=O)c3ccccc3C2=O)C(=O)c2ccccc2C1=O; assay: as §1; in short: as §2
[25] = substrate: CC1=CC(=O)c2c(O)cccc2C1=O; assay: as §1; in short: as §2
[26] = substrate: CC1=CC(=O)c2ccccc2C1=O; assay: as §1; in short: as §2
[27] = substrate: CC1=C(CCC(=O)NCCCCNCCCNC(=O)CCC2=C(C)C(=O)c3ccccc3C2=O)C(=O)c2ccccc2C1=O; assay: Vmax is the maximum velocity of the TcTR (Trypanosoma cruzi trypanothione reductase) catalyzed NADPH oxidation.
[28] = substrate: CC1=C(CCC(=O)NCCCNCCCNC(=O)CCC2=C(C)C(=O)c3ccccc3C2=O)C(=O)c2ccccc2C1=O; assay: as above
[29] = substrate: CC1=C(CCCC(=O)NCCCCNCCCNC(=O)CCCC2=C(C)C(=O)c3cccc(O)c3C2=O)C(=O)c2c(O)cccc2C1=O; assay: as above
[30] = substrate: CC1=C(CCCC(=O)NCCCNCCCNC(=O)CCCC2=C(C)C(=O)c3cccc(O)c3C2=O)C(=O)c2c(O)cccc2C1=O; assay: as above
[31] = substrate: CC1=C(CCCCC(=O)NCCCCNCCCNC(=O)CCCCC2=C(C)C(=O)c3cccc(O)c3C2=O)C(=O)c2c(O)cccc2C1=O; assay: as above

B1: Trypanothione reductase (Trypanosoma cruzi), P28593 (protein)
chain: MMSKIFDLVVIGAGSGGLEAAWNAATLYKKRVAVIDVQMVHGPPFFSALGGTCVNVGCVPKKLMVTGAQYMEHLRESAGFGWEFDRTTLRAEWKKLIAVKDEAVLNINKSYEEMFRDTEGLEFFLGWGSLESKNVVNVRESADPASAVKERLETENILLASGSWPHMPNIPGIEHCISSNEAFYLPEPPRRVLTVGGGFISVEFAGIFNAYKPKDGQVTLCYRGEMILRGFDHTLREELTKQLTANGIQILTKENPAKVELNADGSKSVTFESGKKMDFDLVMMAIGRSPRTKDLQLQNAGVMIKNGGVQVDEYSRTNVSNIYAIGDVTNRVMLTPVAINEAAALVDTVFGTNPRKTDHTRVASAVFSIPPIGTCGLIEEVASKRYEVVAVYLSSFTPLMHNISGSKYKTFVAKIITNHSDGTVLGVHLLGDNAPEIIQGVGICLKLNAKISDFYNTIGVHPTSAEELCSMRTPSYYYVKGEKMEKPSEASL
Km [1]: 48 µM | Km [2]: 30 µM | Km [3]: 78 µM | Km [4]: 14 µM | Km [5]: 230 µM | Km [6]: 47 µM | Km [7]: 93 µM | Km [8]: 74 µM | Km [9]: 52 µM | Km [10]: 12 µM | Km [11]: 55 µM | Km [12]: 23 µM | Km [13]: 20 µM | Km [14]: 16 µM | Km [15]: 17 µM | Km [16]: 16 µM | Km [17]: 28 µM | Km [18]: 37 µM | Km [19]: 37 µM | Km [20]: 21 µM | Km [21]: 8 µM | Km [22]: 12 µM | Km [23]: 28 µM | Km [24]: 3 µM | Km [25]: 15 µM | Km [26]: 21 µM | Vmax [27]: 1.83 µM/min/mg | Vmax [28]: 1.3 µmol/min/mg | Vmax [29]: 4 µM/min/mg | Vmax [30]: 4.29 µM/min/mg | Vmax [31]: 3.11 µM/min/mg
